Reference: ChEMBL document CHEMBL5344470, “Probing the Use of Triphenyl Phosphonium Cation for Mitochondrial Nucleoside Delivery” (ACS Med Chem Lett, 2024)
Each block holds one compound with its values, some of them ahead of it.

Legend:
[1] = system: esterase; assay: Stability of compound assessed as pig liver esterase mediated hydrolysis by measuring half life at 50 uM by HPLC analysis; assay type: ADME, Sus scrofa
Procedure, shortened: (§1)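 Compounds incubated with pig liver esterase, cell culture medium or MCF-7 cell extracts; decomposition followed by HPLC with direct injection of the biological medium, no sample pretreatment; half-lives determined; hydrolysis metabolite identified by co-injection with authentic sample.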

[2] = Stability of compound in culture media assessed as compound hydrolysis by measuring half life at 50 uM by HPLC analysis; assay type: physicochemical; procedure, shortened: as §1
[3] = Stability of compound in MCF7 cell extract assessed as compound hydrolysis by measuring half life at 50 uM by HPLC analysis; assay type: physicochemical; conditions: human; procedure, shortened: as §1
[4] = Drug metabolism assessed as compound hydrolysis by measuring 2-(6-hydroxy-3-oxo-3H-xanthen-9-yl)-5-((1-((2R,4S,5R)-4-hydroxy-5-(hydroxymethyl)tetrahydrofuran-2-yl)-2-oxo-1,2-dihydropyrimidin-4-yl)carbamoyl)benzoic acid formation; assay type: ADME; procedure, shortened: as §1
[5] = Drug localization in mitochondria of human MCF7 cells at 50 uM incubated for 24 hrs by MitoTracker red CMXRos staining based confocal fluorescence microscopy; assay type: ADME; conditions: mcf7, 24 h
Procedure, shortened: (§2)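 MCF-7 cells incubated 24 h at 37 °C with 50 μM fluorescein-labelled compound; mitochondria stained with 200 nM MitoTracker red CMXRos and nuclei with Hoechst 33342 (10 μg/mL final); cells washed twice with medium, then imaged by confocal microscopy (488 nm fluorescein, 561 nm MitoTracker, 760 nm Hoechst, 63×/1.4 oil objective); untreated cells as control.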

[6] = Drug localization in mitochondria of human MCF7 cells assessed as appearance of green and red overlapped superimposed images at 100 uM incubated for 24 hrs by MitoTracker red CMXRos staining based super-resolution confocal fluorescence microscopy; assay type: ADME; conditions: mcf7, 24 h
Procedure, shortened: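 Living MCF-7 cells treated 24 h with 100 μM fluorescein-labelled compound, stained with 100 nM MitoTracker red CMXRos and Hoechst 33342 (10 μg/mL final), washed twice with medium; Airyscan super-resolution confocal imaging (488/561/405 nm, 63×); co-localization judged from overlapping green and red areas in superimposed images; untreated cells as control.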

[7] = Cytotoxicity against human MCF7 cells assessed as cell viability upto 50 uM measured after 72 hrs by MTT assay relative to control; assay type: toxicity, cell-based; conditions: read-out: Activity
Procedure, shortened: (§3)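 MCF-7 breast cancer cells exposed to test compounds at a range of concentrations (up to 100 μM) for 72 h; cell viability measured and expressed as percentage viability or cell death relative to untreated control.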

[8] = Cytotoxicity against human MCF7 cells assessed as cell viability at 100 uM measured after 72 hrs by MTT assay relative to control; assay type: toxicity, cell-based; conditions: read-out: Activity; procedure, shortened: as §3
[9] = Drug concentration in living human MCF7 cells at 5 uM incubated for 24 hrs by flow cytometry analysis; assay type: ADME, cell-based; conditions: mcf7, 24 h
Procedure, shortened: (§4)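 Living MCF-7 cells incubated 24 h with test compounds at different concentrations; fluorescein-labelled compound uptake quantified by flow cytometry as percentage internalization; mean ± SEM of three independent experiments.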

[10] = Drug concentration in living human MCF7 cells at 10 uM incubated for 24 hrs by flow cytometry analysis; assay type: ADME, cell-based; conditions: mcf7, 24 h; procedure, shortened: as §4
[11] = Drug concentration in living human MCF7 cells at 25 uM incubated for 24 hrs by flow cytometry analysis; assay type: ADME, cell-based; conditions: mcf7, 24 h; procedure, shortened: as §4
[12] = Drug concentration in living human MCF7 cells at 50 uM incubated for 24 hrs by flow cytometry analysis; assay type: ADME, cell-based; conditions: mcf7, 24 h; procedure, shortened: as §4
[13] = Drug accumulation in living human MCF7 cells at 25 uM incubated for 24 hrs by flow cytometry analysis; assay type: ADME, cell-based; conditions: mcf7, 24 h; procedure, shortened: as §4
[14] = Drug localization in cytoplasm of human MCF7 cells at 50 uM incubated for 24 hrs by confocal fluorescence microscopy; assay type: ADME, subcellular; conditions: mcf7, 24 h; procedure, shortened: as §2
[15] = Drug internalization in living human MCF7 cells at 5 uM incubated for 24 hrs by flow cytometry analysis; assay type: ADME, cell-based; conditions: mcf7, 24 h; procedure, shortened: as §4
[16] = Drug internalization in living human MCF7 cells at 10 uM incubated for 24 hrs by flow cytometry analysis; assay type: ADME, cell-based; conditions: mcf7, 24 h; procedure, shortened: as §4
[17] = system: MCF7; assay: Cytotoxicity against human MCF7 cells assessed as cell death at 10 uM measured after 72 hrs by MTT assay relative to control; assay type: toxicity, cell-based; conditions: mcf7, 72 h; procedure, shortened: as §3
[18] = system: MCF7; assay: Cytotoxicity against human MCF7 cells assessed as cell death at 50 uM measured after 72 hrs by MTT assay relative to control; assay type: toxicity, cell-based; conditions: mcf7, 72 h; procedure, shortened: as §3
[19] = Drug internalization in living human MCF7 cells at 50 uM incubated for 24 hrs by flow cytometry analysis; assay type: ADME, cell-based; conditions: mcf7, 24 h; procedure, shortened: as §4
[20] = Stability of compound in culture media assessed as compound hydrolysis at 50 uM by HPLC analysis; assay type: physicochemical; procedure, shortened: as §1

half-life at 50 µM [1]: < 0.25 h
half-life at 50 µM [2]: > 17.8 h
half-life at 50 µM [3]: > 8.4 h
Drug metabolism [4]: Metabolite_Detected
Drug uptake [5]: Active
Drug uptake [6]: Active
Drug uptake [9]: 3%
Drug uptake [10]: 24%
Drug uptake [11]: 96%
Drug uptake [12]: 100%
Drug uptake [13]: 96%
SMILES: O=C(CCCCCCCCC[P+](c1ccccc1)(c1ccccc1)c1ccccc1)OC[C@H]1O[C@@H](n2ccc(NC(=O)c3ccc(-c4c5ccc(=O)cc-5oc5cc(O)ccc45)c(C(=O)O)c3)nc2=O)C[C@@H]1O.O=C([O-])C(F)(F)F
viability at 72 h, up to 50 µM [7]: 84%
viability at 72 h, 100 µM [8]: 60%

Drug uptake [14]: Active
Drug uptake [5]: Not Active
Drug uptake [9]: 2%
Drug uptake [10]: 12%
Drug uptake [11]: 62%
Drug uptake [12]: 87%
Drug uptake [13]: 62%
SMILES: O=C(Nc1ccn([C@H]2C[C@H](O)[C@@H](CO)O2)c(=O)n1)c1ccc(-c2c3ccc(=O)cc-3oc3cc(O)ccc23)c(C(=O)O)c1

Drug uptake [9]: 0.4%
Drug uptake [10]: 0.8%
Drug uptake [11]: 3%
Drug uptake [12]: 17%
Drug uptake [19]: 17%
SMILES: O=C(CCCCC[P+](c1ccccc1)(c1ccccc1)c1ccccc1)OC[C@H]1O[C@@H](n2ccc(NC(=O)c3ccc(-c4c5ccc(=O)cc-5oc5cc(O)ccc45)c(C(=O)O)c3)nc2=O)C[C@@H]1O.O=C([O-])C(F)(F)F
Activity [17]: 61%
Activity [18]: 44%

half-life at 50 µM [1]: < 0.25 h
half-life at 50 µM [2]: > 17.8 h
half-life at 50 µM [3]: > 8.4 h
SMILES: Nc1ccn([C@H]2C[C@H](O)[C@@H](COC(=O)CCCCC[P+](c3ccccc3)(c3ccccc3)c3ccccc3)O2)c(=O)n1.O=C(O)C(F)(F)F.O=C([O-])C(F)(F)F

More lines, now with the values behind:

SMILES: Nc1ccn([C@H]2C[C@H](O)[C@@H](COC(=O)CCCCCCCCC[P+](c3ccccc3)(c3ccccc3)c3ccccc3)O2)c(=O)n1.O=C(O)C(F)(F)F.O=C([O-])C(F)(F)F
half-life at 50 µM [1]: < 0.25 h
half-life at 50 µM [2]: > 17.8 h
half-life at 50 µM [3]: > 8.4 h

SMILES: O=C(CC[P+](c1ccccc1)(c1ccccc1)c1ccccc1)OC[C@H]1O[C@@H](n2ccc(NC(=O)c3ccc(-c4c5ccc(=O)cc-5oc5cc(O)ccc45)c(C(=O)O)c3)nc2=O)C[C@@H]1O.O=C([O-])C(F)(F)F
Drug uptake [14]: Active
Drug uptake [5]: Active
Drug uptake [9]: 27%
Drug uptake [10]: 61%
Drug uptake [11]: 96%
Drug uptake [12]: 99%
Drug uptake [13]: > 95%
Drug uptake [15]: 27%
Drug uptake [16]: 61%

SMILES: Nc1ccn([C@H]2C[C@H](O)[C@@H](COC(=O)CC[P+](c3ccccc3)(c3ccccc3)c3ccccc3)O2)c(=O)n1.O=C(O)C(F)(F)F.O=C([O-])C(F)(F)F
half-life at 50 µM [1]: < 0.25 h
Stability [20]: Unstable
half-life at 50 µM [3]: > 8.4 h
